zfTRPN1 agonist: zebrafish TRPN1 channel agonists, primary screen, cell-based, HEK293, calcium fluorescence; transient receptor potential cation channel N1 (TRPN1/NompC), Danio rerio; HEK293 zebrafish TRPN1-YFP, Fluo-8 calcium fluorescence; 100% = response to 87 µM carbachol; activation, % at 3 µM; 220,000 compounds, 0.18% hits;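 active = activation above its plate's cutoff, the mean activation of test wells on that plate plus 3 SD, cut at about 19% in these data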;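 also: 0% = DMSO alone and 100% = 87 µM carbachol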
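Material: zebrafish TRPN1-YFP in HEK293 cells; Doses: single test compound dose, 3 µM nominal, 0.3% DMSO; Timing: dye loading 1 h at 37 °C, then 30 min room temperature; Technique: intracellular calcium fluorescence with Fluo-8; Benchmarks: high carbachol 87 µM, low DMSO alone.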
OXTR ag: human OXTR agonists, primary screen, fluorescence, CHO-OTR cells, Fluo-8 calcium | activation, % at 3 µM | Fluo-8 calcium fluorescence; normalized: DMSO 0%, oxytocin 100% | AID 2435, 2010 | Oxytocin receptor (Homo sapiens), P30559 | 320,000 compounds, 0.32% hits;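 active = activation above the mean of all tested compounds plus 3 SD, cutoff set per screening run, cut at about 20% in these data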;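 also: peak over basal fluorescence ratio from a 100 s FLIPR kinetic read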
TRPML3 ag: human TRPML3 channel agonists, primary screen, cell-based, HEK293 TRPML3-YFP, Fluo-8 calcium fluorescence, 3 µM. activation, % at 3 µM. 220,000 compounds, 0.29% hits. 100% = the carbachol control signal. AID 1448, 2008. Mucolipin-3 (Homo sapiens), Q8TDD5;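 active = activation above its plate's cutoff, the mean activation of the plate's test wells plus 3 SD, cut at about 12% in these data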;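 also: 0% = DMSO only wells and 100% = carbachol wells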
Target sequence (Q8TDD5 whole entry, looked up): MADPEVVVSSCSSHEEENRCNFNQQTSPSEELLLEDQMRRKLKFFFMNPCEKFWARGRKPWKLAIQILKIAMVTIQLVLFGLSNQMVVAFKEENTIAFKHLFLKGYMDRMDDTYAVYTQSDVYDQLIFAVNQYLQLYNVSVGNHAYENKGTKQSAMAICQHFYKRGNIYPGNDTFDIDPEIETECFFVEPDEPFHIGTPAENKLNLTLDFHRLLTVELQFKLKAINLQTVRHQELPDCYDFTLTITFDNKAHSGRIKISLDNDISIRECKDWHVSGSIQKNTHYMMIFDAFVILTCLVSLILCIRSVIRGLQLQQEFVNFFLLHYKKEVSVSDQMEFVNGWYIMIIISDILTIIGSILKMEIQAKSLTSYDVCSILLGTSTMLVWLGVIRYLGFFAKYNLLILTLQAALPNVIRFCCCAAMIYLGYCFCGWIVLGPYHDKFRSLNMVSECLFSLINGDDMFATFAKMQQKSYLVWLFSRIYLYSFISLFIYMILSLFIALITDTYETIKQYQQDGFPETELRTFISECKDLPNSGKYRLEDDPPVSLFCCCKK
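Test system: HEK293 cells stably carrying human TRPML3-YFP; Doses: single dose, 3 µM final nominal compound, 0.3% DMSO final; Schedule: dye loading 1 h 37 °C then 30 min ambient, 125 s read; Technique: Fluo-8 calcium fluorescence; Benchmarks: high control carbachol 87 µM, low control DMSO.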
OXTR potentiate: human OXTR potentiators, primary screen, fluorescence, CHO-OTR cells, Fluo-8 calcium. Fluo-8 calcium fluorescence, potentiator mode; 0% = oxytocin EC15, 100% = EC100. Oxytocin receptor (Homo sapiens), P30559. activation, % at 3 µM. AID 2445, 2010. 320,000 compounds, 0.061% hits;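 active = activation above that plate's cutoff, the mean activation of tested compounds plus 3 SD, cut at about 6.6% in these data, passing the limit was not always enough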;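 also: 100% uses oxytocin at 75 nM as the full agonist control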
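System: human OTR in CHO cells; Also added: sub-maximal oxytocin, roughly EC15; Timing: compound 6 min at room temperature before oxytocin, 100 s read; Technique: Fluo-8 intracellular calcium fluorescence, ex 470-495, em 515-575 nm; Controls: oxytocin EC15 low and EC100 high; Replication: singlicate.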
V1R ag counter: agonists of human V1a receptor, primary screen, counter-screen for OXTR agonist project, fluorescence, CHO-V1R cells. Vasopressin V1a receptor (Homo sapiens), P37288. Fluo-8 calcium fluorescence, agonist mode; 0% DMSO, 100% 3 nM vasopressin. activation, % at 3 µM. 320,000 compounds, 0.25% hits. AID 2797, 2010;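 active = activation above the mean activation of all tested compounds plus 3 SD, per screening run, cut at about 20% in these data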;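 also: signal is peak over basal fluorescence ratio across a 100 second FLIPR read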
TRPN1 counter: zebrafish TRPN1 channel agonists, counter-screen for TRPML3 agonist project, cell-based, HEK293 TRPN1-YFP, Fluo-8 calcium; shares compounds with TRPML3 ag; Fluo-8 calcium fluorescence; scaled: carbachol wells 100%, DMSO wells 0%; activation, % at 3 µM; 310 compounds, 10% hits; AID 1525, 2009;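 active = mean activation over replicates above a set limit taken from the earlier TRPN1 channel primary screen, cut at about 19% in these data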;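 also: 100% = carbachol and 0% = 0.3% DMSO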
TRPML3 confirm: human TRPML3 channel agonists, confirmation, cell-based, HEK293 TRPML3-YFP, Fluo-8 calcium, triplicate; shares compounds with TRPML3 ag; 310 compounds, 80% hits; Fluo-8 calcium fluorescence; 100% set by carbachol, 0% by DMSO; AID 1526, 2009; activation, % at 3 µM;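 active = activation above a set limit derived from the earlier primary screen, cut at about 12% in these data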
Starred values were filed as active, the others as inactive; / = no result shown. Most compounds without a hit are left out; they make up all but 0.59% or so of the library.

SMILES	zfTRPN1 agonist	OXTR ag	TRPML3 ag	OXTR potentiate	V1R ag counter	TRPN1 counter	TRPML3 confirm
Cc1nc(NC(=O)c2csc3ccccc23)sc1C	-2	-2	18*	-10	-1	1	28*
Cc1cccc(C(=O)NNC(=O)c2ccc(-c3ccccc3)cc2)c1	0	0	1	-3	1	/	/
O=C1CCc2cc(S(=O)(=O)Nc3ccccc3)cc3c2N1CC3	/	0	/	-15	0	/	/
O=C(CC(=O)N/N=C/c1c(Cl)cccc1Cl)NCc1cccnc1	/	0	/	-3	3	/	/
COc1ccc(S(=O)(=O)N2CCC(C)CC2)cc1Br	0	-2	66*	-14	-1	-1	106*
O=C(NC(=S)NCCc1ccccn1)c1ccccc1	2	0	0	0	0	/	/
C#CCNC(=O)c1ccc(OCc2ccccc2)cc1Cl	-2	0	-1	3	0	/	/
Cc1cc(C(C)c2ccccc2)c(O)c(CN2CCOCC2)c1C (stereo not drawn)	0	-3	16*	-18	-2	-2	33*
Cn1c2ccccc2c(=O)c2c(=O)n(-c3ccccc3)c(C3CCCCC3)nc21	0	-2	0	-3	0	/	/
O=C(NC(Nc1nc2ccc([N+](=O)[O-])cc2s1)(C(F)(F)F)C(F)(F)F)c1ccccc1Cl	23*	2	23*	-11	5	/	/
CC(c1ccccc1)N(NC(=O)C(O)(c1ccccc1)c1ccccc1)C(=O)c1ccccc1 (stereo not drawn)	-1	-2	13*	-5	0	-1	65*
O=C(NCCC1CCCCN1S(=O)(=O)c1ccc(F)cc1)C(=O)NCc1ccccn1 (stereo not drawn)	/	-1	/	-3	0	/	/
Cc1ccnc(NC(=O)c2cccc(NC(=O)CC3SC(N4CCCCC4)=NC3=O)c2)c1 (stereo not drawn)	/	-1	/	-5	0	/	/
COc1ccc(OC)c(N(CC(=O)N2CCCC2)S(=O)(=O)c2ccc(C)cc2)c1	/	1	/	3	2	/	/
CC(=O)c1ccc(S(=O)(=O)NCC(=O)Nc2nc3ccccc3[nH]2)cc1	/	-1	/	-8	0	/	/
CCOc1ccc(-n2cnnn2)cc1S(=O)(=O)Nc1c(C)cccc1C	1	0	18*	-4	1	0	0
CC(NC(=S)Nc1cccc(C(F)(F)F)c1)C(C)(C)C (stereo not drawn)	13	8	12*	-12	7	15	7
O=C(NNC(=S)NC(=O)c1sc2ccccc2c1Cl)c1ccc(Cl)cc1	-1	46*	0	-9	57*	/	/
COc1ccc(OC)c(C(=O)NC(CC(N)=O)c2ccc(N3CCN(c4ccccn4)CC3)c([N+](=O)[O-])c2)c1 (stereo not drawn)	/	-1	/	-10	0	/	/
O=C(O)c1csc(N/N=C/c2ccc(Br)cc2)n1	0	/	32*	/	/	0	42*
COc1ccc(/C=C/c2c(-c3ccc(OC)cc3)sc3cc(OC)c(OC)cc23)cc1	/	1	/	0	0	/	/
Cc1cc(/C=C2\NC(=S)N(C)C2=O)ccc1N1CCCC1	32*	69*	12*	-20	79*	/	/

Compound activity: PubChem BioAssay, The Scripps Research Institute Molecular Screening Center
